Experimental data collected from several papers.
Protocols differ between the studies behind these lines.
Tested at: 1 µM
CDK5: Cyclin-dependent kinase 5 (CDK5, Homo sapiens, UniProt Q00535)
CDK5 with p35: Cyclin-dependent kinase 5, with p35 (CDK5, Homo sapiens, UniProt Q00535)

CN1CCN(C(=O)c2ccc(NC(=O)Nc3ccc(N(C)c4ccnc(Nc5ccc(CS(C)(=O)=O)cc5)n4)cc3)cc2)CC1
remaining binding (CDK5; binding; competition with immobilised ligand): 91%

COc1ccc2oc(-c3ccc4nc(N)oc4c3)c/c(=N\c3ccccc3NC(=O)CCN)c2c1
remaining binding (CDK5 with p35; binding): 107%

C[C@H]1CC[C@H](n2c3cnccc3c3cnc(Nc4ccc5c(n4)CCN(C(=O)CO)C5)nc32)CC1
remaining binding (CDK5; binding; competition with immobilised ligand): 26%

C=CC(=O)N1CCC[C@@H](n2nc(-c3ccc(Oc4ccccc4)cc3)c3c(N)ncnc32)C1
inhibition (CDK5; enzyme activity; inhibitor): 10%

Cc1cc(S(=O)(=O)N[C@H]2CC[C@H](CN3CCN(c4ccc(C5CCC(=O)NC5=O)cc4F)CC3)CC2)ccc1Nc1ncc(C(F)(F)F)c(N2CCC[C@](C)(O)C2)n1 (some centres unmarked)
remaining binding (CDK5; binding; competition with immobilised ligand): 29%

CC(C)S(=O)(=O)c1ccc2nccc(Nc3ccc4sc(C5CCCC5)nc4c3)c2c1
activity vs control (CDK5 with p35; enzyme activity; inhibitor): 101%

C=CC(=O)N1CCC([C@@H]2CCNc3c(C(N)=O)c(-c4ccc(Oc5ccccc5)cc4)nn32)CC1
inhibition (CDK5; enzyme activity; inhibitor): 7%

CNS(=O)(=O)c1ccc(Nc2ncc(C(F)(F)F)c(N3CCC[C@](C)(O)C3)n2)c(C)c1
remaining binding (CDK5; binding; competition with immobilised ligand): 13%
